Reference: ChEMBL document CHEMBL4346653, “A2B Adenosine Receptor Antagonists with Picomolar Potency” (J Med Chem, 2019)
pKi: −log10 of the molar value.

Columns and labels:
[1] = target: T1, Adenosine receptor A3 (Homo sapiens) (UniProt P0DMS8); test: Displacement of [3H]PSB-11 from recombinant human A3 adenosine receptor expressed in CHO cell membranes at 1 uM measured after 45 mins in presence of adenosine deaminase by liquid scintillation counting method relative to control
T1 sequence (whole entry): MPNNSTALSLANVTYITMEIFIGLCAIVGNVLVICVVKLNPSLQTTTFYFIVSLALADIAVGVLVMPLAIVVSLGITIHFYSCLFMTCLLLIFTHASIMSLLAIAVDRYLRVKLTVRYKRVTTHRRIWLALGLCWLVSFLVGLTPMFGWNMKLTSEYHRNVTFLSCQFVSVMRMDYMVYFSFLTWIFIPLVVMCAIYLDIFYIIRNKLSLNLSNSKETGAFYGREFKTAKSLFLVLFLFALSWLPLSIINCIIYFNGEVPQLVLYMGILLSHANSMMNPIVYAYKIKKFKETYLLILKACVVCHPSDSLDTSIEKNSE
Procedure, shortened: (§1)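 Single-point competition binding at human AR subtype membranes, each against its own tritiated radioligand. The test compound is given at 1 μM, and the result is reported as percent inhibition of radioligand binding. The radioligand-specific footnotes give n = 3.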

Homo sapiens = species: Homo sapiens; test: Selectivity index, ratio of Ki for displacement of [3H]MSX-2 from recombinant human A2A adenosine receptor expressed in CHO cell membranes to Ki for displacement of [3H]PSB-603 from recombinant human A2B adenosine receptor expressed in CHO cell membranes
Adenosine receptor A1 = target: T2, Adenosine receptor A1 (Homo sapiens, UniProt P30542); test: Displacement of [3H]CCPA from recombinant human A1 adenosine receptor expressed in CHO cell membranes measured after 90 mins in presence of adenosine deaminase by liquid scintillation counting method
T2 sequence (P30542 whole entry): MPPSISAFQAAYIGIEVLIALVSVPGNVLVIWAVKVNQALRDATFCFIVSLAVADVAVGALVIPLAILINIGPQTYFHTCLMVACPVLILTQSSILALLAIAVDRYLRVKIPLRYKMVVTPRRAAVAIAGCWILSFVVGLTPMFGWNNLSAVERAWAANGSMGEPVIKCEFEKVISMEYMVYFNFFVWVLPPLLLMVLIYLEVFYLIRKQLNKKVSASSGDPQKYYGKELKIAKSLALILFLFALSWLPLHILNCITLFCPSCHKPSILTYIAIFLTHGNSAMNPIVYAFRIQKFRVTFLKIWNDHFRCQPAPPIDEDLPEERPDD
Procedure, shortened: (§2)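 Competition binding on membranes of cells recombinantly expressing the human receptor (CHO or HEK cells), with tritiated radioligand per subtype: [3H]PSB-603 for A2B, [3H]MSX-2 for A2A, [3H]CCPA for A1, [3H]PSB-11 for A3. Ki ± SEM from n = 3, some from extrapolated curves. Weak binders are reported as % inhibition of radioligand binding at 1 μM.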

Adenosine receptor A2b = target: T3, Adenosine receptor A2b (Homo sapiens, UniProt P29275); test: Displacement of [3H]PSB-603 from recombinant human A2B adenosine receptor expressed in CHO cell membranes measured after 75 mins in presence of adenosine deaminase by liquid scintillation counting method; procedure, shortened: as §2
T3 sequence (P29275 whole entry): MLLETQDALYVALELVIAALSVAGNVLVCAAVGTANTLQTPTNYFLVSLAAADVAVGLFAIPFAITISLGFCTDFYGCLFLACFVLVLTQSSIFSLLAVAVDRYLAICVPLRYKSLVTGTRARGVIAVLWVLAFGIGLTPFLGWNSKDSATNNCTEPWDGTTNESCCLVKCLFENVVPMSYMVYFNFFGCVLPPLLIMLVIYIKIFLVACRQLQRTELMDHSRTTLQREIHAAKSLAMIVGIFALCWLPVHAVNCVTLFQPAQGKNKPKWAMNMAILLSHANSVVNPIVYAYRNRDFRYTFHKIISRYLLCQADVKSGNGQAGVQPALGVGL

Adenosine receptor A3 = target: T4, Adenosine receptor A3 (Homo sapiens, UniProt P0DMS8); test: Displacement of [3H]PSB-11 from recombinant human A3 adenosine receptor expressed in CHO cell membranes measured after 45 mins in presence of adenosine deaminase by liquid scintillation counting method; procedure, shortened: as §2
T4 sequence (P0DMS8 whole entry): T1 sequence (whole entry)

Adenosine receptor A2a = Adenosine receptor A2a (Homo sapiens, UniProt P29274); test: Displacement of [3H]MSX-2 from recombinant human A2A adenosine receptor expressed in CHO cell membranes measured after 30 mins in presence of adenosine deaminase by liquid scintillation counting method; procedure, shortened: as §2
Sequence of Adenosine receptor A2a (P29274 whole entry): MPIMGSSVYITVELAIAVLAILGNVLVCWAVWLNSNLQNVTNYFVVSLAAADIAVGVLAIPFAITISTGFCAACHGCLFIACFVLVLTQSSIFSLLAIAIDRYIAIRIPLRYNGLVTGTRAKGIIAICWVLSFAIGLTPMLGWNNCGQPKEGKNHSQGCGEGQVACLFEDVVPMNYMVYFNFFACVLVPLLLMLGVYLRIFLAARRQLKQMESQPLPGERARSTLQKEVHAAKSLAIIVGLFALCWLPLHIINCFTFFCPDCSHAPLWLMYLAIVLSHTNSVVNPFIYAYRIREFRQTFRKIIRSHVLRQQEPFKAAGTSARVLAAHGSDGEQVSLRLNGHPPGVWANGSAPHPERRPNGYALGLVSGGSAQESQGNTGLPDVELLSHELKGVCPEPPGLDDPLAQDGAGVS

[2] = target: T5, Adenosine receptor A1 (Homo sapiens) (UniProt P30542); test: Displacement of [3H]CCPA from recombinant human A1 adenosine receptor expressed in CHO cell membranes at 1 uM measured after 90 mins in presence of adenosine deaminase by liquid scintillation counting method relative to control; procedure, shortened: as §1
T5 sequence (whole entry): T2 sequence (P30542 whole entry)

| Compound | inhibition [1] | Ratio Ki (Homo sapiens) | pKi (Adenosine receptor A1) | pKi (Adenosine receptor A2b) | pKi (Adenosine receptor A3) | pKi (Adenosine receptor A2a) | inhibition [2] |
| --- | --- | --- | --- | --- | --- | --- | --- |
| CCCn1c(=O)[nH]c2nc(-c3ccc(S(=O)(=O)N4CCN(c5ccccc5)CC4)cc3)[nH]c2c1=O | 27% | 190 | 6.44 | 9.19 | < 6.00 | 6.91 | – |
| CCCn1c(=O)[nH]c2nc(-c3ccc(S(=O)(=O)N4CCN(c5cccc(OC)c5)CC4)cc3)[nH]c2c1=O | -1% | 320 | < 6.00 | 9.21 | < 6.00 | 6.71 | -3% |
| CCCn1c(=O)[nH]c2nc(-c3ccc(S(=O)(=O)N4CCN(Cc5ccc(OCCOCCOC)cc5)CC4)cc3)[nH]c2c1=O | 30% | 50 | 6.00 | 8.15 | < 6.00 | 6.50 | – |
| CCCn1c(=O)[nH]c2nc(-c3ccc(S(=O)(=O)N4CCN(Cc5ccc(OC)c(F)c5)CC4)cc3)[nH]c2c1=O | 15% | 270 | < 6.00 | 9.05 | < 6.00 | 6.61 | 24% |
| CCCn1c(=O)[nH]c2nc(-c3ccc(S(=O)(=O)N4CCN(Cc5cccc(C)c5)CC4)cc3)[nH]c2c1=O | 17% | 480 | 6.10 | 9.40 | < 6.00 | 6.72 | – |
| CCCn1c(=O)[nH]c2nc(-c3ccc(S(=O)(=O)N4CCN(C)CC4)cc3)[nH]c2c1=O | 7% | 3 | 6.48 | 7.32 | < 6.00 | 6.85 | – |
| CCCn1c(=O)[nH]c2nc(-c3ccc(S(=O)(=O)N4CCN(c5ccc(Cl)c(OC)c5)CC4)cc3)[nH]c2c1=O | 46% | 160 | 6.27 | 9.67 | < 6.00 | 7.45 | – |
| CCCn1c(=O)[nH]c2nc(-c3ccc(S(=O)(=O)N4CCN(c5ccccc5C)CC4)cc3)[nH]c2c1=O | 25% | 320 | 6.38 | 9.36 | < 6.00 | 6.85 | – |
| CCCn1c(=O)[nH]c2nc(-c3ccc(S(=O)(=O)N4CCN(Cc5ccc(OCCO)cc5)CC4)cc3)[nH]c2c1=O | 17% | 20 | 6.25 | 7.91 | < 6.00 | 6.62 | – |
| CCCn1c(=O)[nH]c2nc(-c3ccc(S(=O)(=O)N(C)C)cc3)[nH]c2c1=O | – | 3 | 6.72 | 7.73 | 5.91 | 7.28 | – |
| CCCn1c(=O)[nH]c2nc(-c3ccc(S(=O)(=O)N4CCN(c5ccc(Cl)c(O)c5)CC4)cc3)[nH]c2c1=O | 31% | 100 | 6.95 | 9.38 | < 6.00 | 7.39 | – |
| CCCn1c(=O)[nH]c2nc(-c3ccc(S(=O)(=O)N4CCN(Cc5ccc(N=[N+]=[N-])cc5)CC4)cc3)[nH]c2c1=O | 32% | 850 | 6.31 | 9.61 | < 6.00 | 6.68 | – |
| CCCn1c(=O)[nH]c2nc(-c3ccc(S(=O)(=O)N4CCN(c5ccc(O)cc5)CC4)cc3)[nH]c2c1=O | 21% | 20 | 6.45 | 8.37 | < 6.00 | 7.01 | – |
| CCCn1c(=O)[nH]c2nc(-c3ccc(S(=O)(=O)N(C)CCc4ccccc4)cc3)[nH]c2c1=O | 4% | 210 | 5.98 | 8.77 | < 6.00 | 6.45 | – |
| CCCn1c(=O)[nH]c2nc(-c3ccc(S(=O)(=O)N4CCN(Cc5cccc(OC)c5)CC4)cc3)[nH]c2c1=O | 27% | 100 | 6.69 | 8.89 | < 6.00 | 6.88 | – |
